9 compounds from paper PMC6930338 (Journal of autoimmunity, 2019) can be followed below.

Residue numbers refer to the chain shown, from its start. Where no end group is shown, it is not given here.

The target in series [1] is HLA-DRB4*01:01/ *01:03 (Homo sapiens, UniProt P01903+P13762, G164S). Description: In vitro competitive peptide binding to purified MHC class II. In short, it runs like this:
(§1)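 Candidate MPO peptides were picked by IEDB in silico prediction and then tested in vitro. Each peptide's inhibition of binding of a high-affinity radiolabeled peptide to purified HLA-DPB1*04:01 or HLA-DRB4*01:01 class II molecules was measured.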

The target in series [2] is T1, HLA-DPA1*01:03/ HLA-DPB1*04:01 (Homo sapiens, UniProt P04440+P20036).
T1 sequence (P20036 29-260): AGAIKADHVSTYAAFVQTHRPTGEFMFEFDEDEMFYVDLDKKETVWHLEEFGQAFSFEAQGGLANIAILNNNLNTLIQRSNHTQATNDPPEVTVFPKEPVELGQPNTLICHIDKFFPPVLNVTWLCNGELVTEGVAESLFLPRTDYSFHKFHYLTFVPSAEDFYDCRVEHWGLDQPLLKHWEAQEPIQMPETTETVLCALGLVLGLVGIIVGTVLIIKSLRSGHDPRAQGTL
T1 sequence (P04440 30-258): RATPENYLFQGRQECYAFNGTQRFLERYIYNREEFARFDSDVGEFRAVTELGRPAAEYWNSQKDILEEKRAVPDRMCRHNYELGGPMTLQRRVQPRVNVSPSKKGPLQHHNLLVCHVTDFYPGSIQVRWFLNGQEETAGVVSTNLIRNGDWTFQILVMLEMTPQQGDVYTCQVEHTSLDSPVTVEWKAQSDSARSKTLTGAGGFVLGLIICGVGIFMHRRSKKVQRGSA
The description is as above. The method in brief: as §1

In series [3] the target is HLA-DRB1*04:01-*04:13 (Homo sapiens, UniProt P01903+P01911, A100K/A169T/F76Y/I96L/K127E/L162R/M171V/N62H/P40V/Q125Y/R42H/S133A/S149N/S66Y/V115G/V209L/W38E). Put plainly: In vitro competitive peptide binding to purified MHC class II.
Series [4] has as its target T2, HLA-DPA1*01:03/ HLA-DPB1*04:02 (Homo sapiens, UniProt P04440+P20036, A65V/A84D/A85E/L207M).
T2 sequence (P20036 29-260): T1 sequence (P20036 29-260)
T2 sequence (P04440 30-258 A65V/A84D/A85E): T1 sequence (P04440 30-258) with A36V, A55D, A56E
Described as above.

Series [5] deals with HLA-DRB1*03:04/ *03:07 (Homo sapiens, UniProt P01903+P01911, A100K/A102G/A103R/A169T/F55Y/I96L/K41T/L162R/M171V/P40S/Q125H/Q178H/Q39Y/R42S/T106N/T262R/W38E/Y61H). Described as above.
For series [6], the target named is HLA-DRB5*01:01/ *01:02/ *02:02 (Homo sapiens, UniProt P01903+Q30154). The series is described as above.
Series [7] in a line: Peptide solubility noted during ELISA optimization. Conditions: qualitative; follow-up testing and optimization of ELISA. Format: physicochemical.

For orientation: IC50 means the concentration at which inhibition is half-maximal. As to PRWDGERLYQEARKIVGAMV [MPO435–454], the IC50 was 253 nM in series [1] and 1050 nM in series [2].
Take PILRGLMATPAKLNR [MPO545–559]: the IC50 in series [3] came out at 8 nM; in series [4], 2480 nM; in series [1] it was 68 nM; in series [5], 32.8 µM; in series [6], 29 nM; in series [2], 12000 nM.
For the compound DQERSLMFMQWGQLL [MPO245–259], the half-inhibitory concentration (IC50) was determined as 4140 nM in series [3]; 910 nM in series [4]; 381 nM in series [1]; 70 µM in series [5]; 1180 nM in series [6]; 1090 nM in series [2].
Take PVAATRTAVRAADYL [MPO105–119]: the IC50 in series [3] came out at 433 nM; in series [4], 6170 nM; in series [1] it was 876 nM; in series [5] it was 14.5 µM; in series [6], 321 nM; in series [2] it was 7120 nM.
Regarding “IKAVRIYIGDVMRQT [MPO447–461scramble, reference compound]”, the IC50 came to 17 nM in series [1] and 38 nM in series [2].
Turning to MPELTSMHTLLLREH [MPO409–423], the concentration for half-maximal inhibition (IC50) in series [3] was 16 nM; in series [4] it was 826 nM; in series [1], 217 nM; in series [5], 11 µM; in series [6], 81 nM; in series [2], 409 nM.
For the compound `CC[C@H](C)[C@H](NC(=O)[C@H](CCCNC(=N)N)NC(=O)[C@@H]1CCCN1)C(=O)N[C@@H](C)C(=O)N[C@@H](CC(N)=O)C(=O)N[C@H](C(=O)N[C@@H](Cc1ccccc1)C(=O)N[C@H](C(=O)N[C@@H](CC(N)=O)C(=O)N[C@@H](C)C(=O)N[C@@H](Cc1ccccc1)C(=O)N[C@@H](CCCNC(=N)N)C(=O)N[C@@H](Cc1ccc(O)cc1)C(=O)NCC(=O)N[C@@H](Cc1c[nH]cn1)C(=O)O)[C@@H](C)O)C(C)C` [MPO488–502], the IC50 in series [3] amounted to 2 nM; in series [4], 1340 nM; in series [1] it was 725 nM; in series [5], 2.97 µM; in series [6] it was 5 nM; in series [2] it was 5620 nM.
Turning to RKIVGAMVQIITYRD [MPO447–461], the IC50 in series [3] amounted to 46 nM; in series [4], 74 nM; in series [1], 240 nM; in series [5] it was 13.9 µM; in series [6], 1210 nM; in series [2] it was 98 nM. Besides, the “Solubility compared with MPO447–459” value in series [7] was “improved solubility”.
In the case of “GEKLYQEARKIVGAM [MPO413–427, reference compound]”, the IC50 in series [3] turned out to be 933 nM; in series [4], 19400 nM; in series [1], 9350 nM; in series [5], 31.1 µM; in series [6], 1440 nM; in series [2] it was 53700 nM.
